# Compounds with a hit are over-represented: about 2.2% of the library has one in this group of screens.
# SIAE inh: inhibitors of human sialic acid acetylesterase SIAE | SIAE FP-Rh probe binding, fluorescence polarization | inhibition, % at 9.66 µM | hit rate 0.69% among 370,000 | AID 1053197;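 active = inhibition above a cutoff: mean of compounds within the control limits plus 3 SD of those, cut at about 17% in these data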
# TCR-CD3 inh: blocks the human TCR-CD3 interaction; TAMRA-labeled TCR probe fluorescence, biochemical; inhibition, % at 9.4 µM; hit rate 0.37% among 360,000; AID 651800; in the data active = inhibition above about 19%;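 also: recombinant mutant TCR 2C K166C tagged with TAMRA read by polarization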
# ABHD4 inh: inhibits mouse alpha/beta hydrolase domain 4. hit rate 0.54% among 370,000. inhibition, % at 8.92 µM. purified mABHD4, FP-Rh probe fluorescence polarization. Q8VD66;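 active = inhibition exceeding the mean over every tested compound plus 3 SD, cut at about 30% in these data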
# Target sequence (Q8VD66 whole entry, looked up, the tested form may be a part): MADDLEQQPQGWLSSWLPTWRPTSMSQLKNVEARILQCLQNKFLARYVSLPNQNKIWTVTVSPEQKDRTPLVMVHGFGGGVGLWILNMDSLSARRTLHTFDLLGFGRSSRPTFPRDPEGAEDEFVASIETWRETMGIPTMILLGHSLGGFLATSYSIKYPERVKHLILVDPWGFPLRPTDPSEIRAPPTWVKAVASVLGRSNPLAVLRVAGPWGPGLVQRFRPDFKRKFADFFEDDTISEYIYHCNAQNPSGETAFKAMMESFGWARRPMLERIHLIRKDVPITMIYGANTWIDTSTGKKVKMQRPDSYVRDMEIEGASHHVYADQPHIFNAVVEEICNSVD
#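 Test system: mouse ABHD4 enzyme, wild type. Reagent: FP-Rh fluorescent activity-based probe, added after compound pre-incubation. Timing: pre-incubation 45 min, probe exposure 60 min, at 25 °C. Technique: FP readout, ex 525 nm / em 598 nm. Benchmarks: high control S159A mutant with DMSO, low control median of compound wells.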
# TDP2 inh: TDP2 (human) inhibition, absorbance primary screen; O95551; recombinant TDP2, T5PNP hydrolysis, p-nitrophenol absorbance 415 nm; AID 720702; hit rate 0.34% among 370,000; inhibition, % at 12.8 µM;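 active = inhibition above the mean of all tested compounds plus 3 SD, set per campaign, cut at about 25% in these data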
#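 Incubation: 2 h at 37 °C; Test system: recombinant human TDP2; Quantity: enzyme 120 nM; Read-out basis: percent inhibition; Medium: 50 mM Tris-HCl pH 7.5 with Mg2+, KCl, DTT, BSA; Repeats: single replicate; Compound: 12.8 µM single point, 1% DMSO; Signal: epi absorbance; Reagent: 5 mM T5PNP chromogenic substrate; Benchmarks: no-enzyme high, DMSO-plus-enzyme low.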
# LEDGF integ inh: blocks HIV-1 LEDGF/p75-dependent DNA integration; TR-FRET IN-LEDGF/p75 DNA integration, Eu/Cy5; inhibition, % at 3.7 µM; hit rate 0.64% among 370,000;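 active = inhibition above the screen-wide mean plus 3 SD, cut at about 13% in these data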;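 also: signal is the Cy5 over europium emission ratio at 671 and 618 nm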
# HTRA1 inhibitor: inhibitors of human serine peptidase HTRA1; Q92743; recombinant HTRA1, FP-rhodamine activity-based probe, fluorescence polarization; hit rate 0.5% among 340,000; inhibition, % at 5.96 µM; in the data active = inhibition above about 36%
# SIAE confirm: confirmation of human SIAE inhibitors | shares compounds with SIAE inh | inhibition, % at 9.66 µM | SIAE FP-Rh activity-based probe, fluorescence polarization | hit rate 13% among 2,300;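 active = mean inhibition of the replicates above the hit cutoff set in the primary screen, cut at about 17% in these data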;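 also: inhibitors lower polarization as more probe stays unbound to SIAE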
# A number is an active result; n = inactive; x = not tested or not shown.
SMILES,SIAE inh,TCR-CD3 inh,ABHD4 inh,TDP2 inh,LEDGF integ inh,HTRA1 inhibitor,SIAE confirm
CC(C)c1[nH]nc2c1C(c1ccccc1)NC2=O (configuration not stated),n,n,n,n,n,x,x
CCC(CC)c1nnc(NC(=O)CS(=O)(=O)c2ccccc2)s1,26,n,n,n,n,n,n
Cc1ccc(NS(=O)(=O)c2cccc(C(=O)NNC(=O)NC3CCCCC3)c2)c(C)c1,18,n,n,n,n,n,n
COc1cc(CNc2ccc3[nH]c(=O)[nH]c3c2)cc(Br)c1OCc1ccccc1F,21,n,n,n,n,n,n
CN(/N=C/c1ccccc1O)C(=S)c1ccccc1,n,n,n,n,n,n,x
CCOc1ccc(NC(=O)C/C(C)=N/NC(=O)c2cnccn2)cc1,20,n,n,n,n,n,n
CCOC(=O)C1CCN(Cc2cnc(NC(=O)OC)s2)CC1,n,n,n,n,n,n,x
C[C@@H]1CN([C@@H](C)CO)C(=O)CCCn2cc(nn2)CO[C@H]1CN(C)C(=O)Nc1ccc(-c2cccs2)cc1,n,n,n,n,n,x,x
C[C@@H](CO)NC(=O)[C@H]1O[C@@H](n2ccc(=O)[nH]c2=O)[C@H](O)[C@@H]1O,n,n,n,n,n,x,x
COc1cc(/C=N\NC(=O)c2ccc(Cn3cc(Br)c([N+](=O)[O-])n3)o2)cc(OC)c1O,17,n,n,n,n,n,n
Cc1ccccc1NC(=O)CSc1nnc(-c2cc(-c3ccccc3)n[nH]2)n1N,n,x,n,n,n,x,x
CCn1c2ccccc2c2cc(NC(=O)COC(=O)c3ccc(O)cc3)ccc21,17,n,n,n,n,n,n
CCCCOc1ccc(S(=O)(=O)NC(=O)C2(C)CCN2C(=O)c2cccc(F)c2)cc1 (configuration not stated),n,n,n,n,n,x,x
CN(c1ccccc1)S(=O)(=O)c1cccc(NC(=O)CSc2ncn[nH]2)c1,18,n,n,n,n,n,n
CC[C@H](C)[C@@H](CO)NC(=O)[C@H]1O[C@@H](n2ccc(=O)[nH]c2=O)[C@H](O)[C@@H]1O,88.1,n,n,n,n,x,78.3
O=C(COC(=O)c1ccc[nH]c1=O)NC1CCCCCCC1,18,n,n,n,n,n,n
CC(C)OC(=O)c1cc2c(ccn2C)n1CC(=O)N(Cc1ccccc1)c1ccccc1,19.0,n,n,n,n,n,n
O=C(Nc1ccc(N2CCCC2=O)cc1)c1cccc(F)c1,n,n,n,n,n,n,x
O=C(Nc1cccc(-c2csc(Nc3ccccc3)n2)c1)c1cc([N+](=O)[O-])cc(C(F)(F)F)c1,32,n,n,n,n,n,n
Cc1nc(Cl)c(N=Cc2cccc([N+](=O)[O-])c2)c(Cl)n1,17.7,n,n,n,n,n,n
C#CCNC(=O)C[C@H]1C[C@@]2(C(=O)OC)C(=C[C@H](C(C)(C)C)O[C@@H]2C)N(CCc2ccc(OC)c(OC)c2)C1=O,n,n,n,n,n,x,x
CC(=O)Nc1c(NC(C)(C)C)c2ccccc2oc1=O,20.8,n,n,n,n,n,n
Cc1ccc(S(=O)(=O)NCC2COc3ccccc3O2)cc1 (configuration not stated),n,n,n,n,n,n,x
COc1cc(CNc2ccc3[nH]c(=O)[nH]c3c2)ccc1OCc1ccccc1F,n,n,n,n,n,n,x
COc1ccc(C2CC(=O)C(c3ccccc3C)=CN2Cc2ccccc2)cc1 (configuration not stated),n,n,n,n,n,x,x
SMILES,SIAE inh,TCR-CD3 inh,ABHD4 inh,TDP2 inh,LEDGF integ inh,HTRA1 inhibitor,SIAE confirm
Cc1ccc(S(=O)(=O)N2CCCN(C(=O)c3ccc(-n4cccn4)cc3)CC2)cc1,n,n,n,n,n,n,x
C[C@H](c1ccccc1)N1C[C@@H](COCc2ccccc2)Oc2cc(N3CC[C@@H](N(C)C)C3)ccc2S1(=O)=O,18.1,n,n,n,n,x,n
CCCCCN(C(=O)CSc1n[nH]c(-c2ccc(C)cc2)n1)c1c(N)n(CCCC)c(=O)[nH]c1=O,n,n,n,n,n,n,x
CC(=O)Nc1cc(-c2ccccc2N(C)C)cn2c(-c3ccccc3)cnc12,n,n,n,n,n,x,x
COC[C@H]1O[C@]2(c3ccccc3)CO[C@H]1[C@@H](/C=C/c1ccccc1)C2,n,x,n,n,n,x,x
COc1cc(CNc2ccc3[nH]c(=O)[nH]c3c2)ccc1OCc1ccc(F)cc1,22,n,n,n,n,n,n
CCOC(=O)c1c(OCC)[nH]c2c1cc(O)c1ccccc12,28,n,n,n,n,n,n
O=C(CCc1ccccc1)Nc1cccc(S(=O)(=O)N2CCOCC2)c1,24.7,n,n,n,n,n,n
NC(=O)c1ncn([C@@H]2O[C@H](C(=O)N[C@H](Cc3c[nH]c4ccccc34)C(=O)N3CCN(C(=O)N4CCCCC4)CC3)[C@@H](O)[C@H]2O)n1,17,n,n,n,n,x,n
Cc1nonc1NC(=O)CSc1nc(C2CCCCC2)nc2ccccc12,n,n,n,n,n,n,x
N#CCCN(C(=O)COC(=O)CCc1ccccc1)c1ccccc1,n,n,n,n,n,n,x
CN(C)c1ccc(NC(=O)CSc2nnc(C3CCCCC3)n2N)cc1,20.3,n,n,n,n,n,n
O=C(/C=C/c1ccccc1)Nc1cccc(C(=O)NCCc2ccccc2)c1,n,n,n,n,n,n,x
Cc1cc(C)c(OCC(=O)OCC(=O)N2CCN(C(=O)c3ccco3)CC2)c(C)c1,18,n,n,n,n,n,n
O=C(O)c1cccc(NS(=O)(=O)c2ccc(Cl)c(C(=O)O)c2)c1,18,n,n,n,n,n,n
COC(=O)[C@]12C[C@H](CC(=O)N3CCOCC3)C(=O)N(Cc3ccc4c(c3)OCO4)C1=C[C@H](C(C)(C)C)O[C@@H]2C,n,n,n,n,n,x,x
CCN(CC(=O)Nc1ccc2c(c1)OCCO2)C(=O)c1ccc(CS(C)(=O)=O)cc1,n,n,n,n,n,n,x
O=C(O)c1ccc(NCc2cccs2)cc1,18,n,n,n,n,n,n
CN(C)/C=C(\C(=O)c1ccc(Cl)cc1)c1nnnn1-c1ccc(Cl)cc1,18,n,n,n,n,n,n
O=C(O)[C@H](Cc1ccccc1)NC(=O)[C@H]1O[C@@H](n2ccc(=O)[nH]c2=O)[C@H](O)[C@@H]1O,n,n,n,n,n,x,x

# Compound activity as filed in PubChem BioAssay.
